{
  "source": "ChEMBL document CHEMBL1132277",
  "about": "“Probing the binding of indolactam-V to protein kinase C through site-directed mutagenesis and computational docking simulations” (J Med Chem, 1999)",
  "key": {"[1]": {"target": "T1, Protein kinase C delta type (Mus musculus, UniProt P28867)", "T1 sequence (P28867 whole entry, the tested form may be a part)": "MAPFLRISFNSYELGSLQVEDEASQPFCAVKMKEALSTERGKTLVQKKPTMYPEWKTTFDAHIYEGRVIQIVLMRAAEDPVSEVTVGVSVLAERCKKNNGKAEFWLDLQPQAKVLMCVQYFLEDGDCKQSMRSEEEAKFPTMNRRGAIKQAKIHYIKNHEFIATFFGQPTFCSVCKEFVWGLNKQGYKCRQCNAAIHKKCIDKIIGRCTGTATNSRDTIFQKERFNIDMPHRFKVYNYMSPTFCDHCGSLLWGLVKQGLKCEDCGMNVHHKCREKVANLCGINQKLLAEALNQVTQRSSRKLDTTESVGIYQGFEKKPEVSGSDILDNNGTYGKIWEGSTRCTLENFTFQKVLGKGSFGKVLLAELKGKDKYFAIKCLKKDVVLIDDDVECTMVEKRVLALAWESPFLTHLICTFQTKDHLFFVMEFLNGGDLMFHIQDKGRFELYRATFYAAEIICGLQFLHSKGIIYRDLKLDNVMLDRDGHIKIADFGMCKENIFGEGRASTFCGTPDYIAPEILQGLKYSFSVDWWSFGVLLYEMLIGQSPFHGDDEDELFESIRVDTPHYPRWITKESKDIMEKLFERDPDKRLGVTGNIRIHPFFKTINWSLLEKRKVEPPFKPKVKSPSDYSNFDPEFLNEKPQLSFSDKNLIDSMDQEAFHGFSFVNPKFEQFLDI", "assay": "Binding of Indolactam-V(ILV) to mutant Protein kinase C delta C1b domain (Pro11 to Gly)", "summary_of_the_method": "(§1)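 GST fusions of PKCδ C1b domains (wild type or point mutants) expressed in E. coli, used purified or as total lysates. Incubated 5 min at 18 °C with [3H]PDBu, phosphatidylserine, 1 mM EGTA and varying unlabelled (–)-ILV. Bound ligand separated by 35% poly(ethylene glycol) precipitation and centrifugation, then supernatant and pellet counted. Final ligand concentrations used in calculations. Where [3H]PDBu binding was insufficient, ILV affinity was left undetermined.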"}, "[2]": {"target": "T1, Protein kinase C delta type", "assay": "Binding of Indolactam-V(ILV) to mutant Protein kinase C delta C1b domain (Thr12 to Gly)", "summary_of_the_method": "as §1"}, "[3]": {"target": "T1, Protein kinase C delta type", "assay": "Binding of Indolactam-V(ILV) to mutant Protein kinase C delta C1b domain (Gln27 to Val)", "summary_of_the_method": "as §1"}, "[4]": {"target": "T1, Protein kinase C delta type", "assay": "Binding of Indolactam-V(ILV) to mutant Protein kinase C delta C1b domain (Leu20 to Gly)", "summary_of_the_method": "as §1"}, "[5]": {"target": "T1, Protein kinase C delta type", "assay": "Binding of Indolactam-V(ILV) to mutant Protein kinase C delta C1b domain (Phe13 to Gly)", "summary_of_the_method": "as §1"}, "[6]": {"target": "T1, Protein kinase C delta type", "assay": "Binding of Indolactam-V(ILV) to mutant Protein kinase C delta C1b domain (Tyr8 to Gly)", "summary_of_the_method": "as §1"}, "[7]": {"target": "T1, Protein kinase C delta type", "assay": "Binding of Indolactam-V(ILV) to wild-type Protein kinase C delta C1b domain", "summary_of_the_method": "as §1"}},
  "data": [
    {"smiles": "CC(C)[C@H]1C(=O)N[C@H](CO)Cc2c[nH]c3cccc(c23)N1C", "note": "[INDOLACTUM]", "values": [
      {"measurement": "Ki", "setting": "[1]", "value": 7080, "unit": "nM"},
      {"measurement": "Ki", "setting": "[2]", "value": 25.3, "unit": "nM"},
      {"measurement": "Ki", "setting": "[3]", "value": 1100, "unit": "nM"},
      {"measurement": "Ki", "setting": "[4]", "value": 66.2, "unit": "nM"},
      {"measurement": "Ki", "setting": "[5]", "value": 10.9, "unit": "nM"},
      {"measurement": "Ki", "setting": "[6]", "value": 658, "unit": "nM"},
      {"measurement": "Ki", "setting": "[7]", "value": 2.01, "unit": "nM"}
    ]}
  ]
}
